# Columns and labels:
# [1] = biological target: T1, Discoidin domain-containing receptor 2 (Homo sapiens) (UniProt Q16832); assay: Inhibition of DDR2 (unknown origin) at 100 nM using poly (Glu, Tyr) 4:1 substrate after 60 mins by ELISA relative to control
# T1 sequence (whole entry): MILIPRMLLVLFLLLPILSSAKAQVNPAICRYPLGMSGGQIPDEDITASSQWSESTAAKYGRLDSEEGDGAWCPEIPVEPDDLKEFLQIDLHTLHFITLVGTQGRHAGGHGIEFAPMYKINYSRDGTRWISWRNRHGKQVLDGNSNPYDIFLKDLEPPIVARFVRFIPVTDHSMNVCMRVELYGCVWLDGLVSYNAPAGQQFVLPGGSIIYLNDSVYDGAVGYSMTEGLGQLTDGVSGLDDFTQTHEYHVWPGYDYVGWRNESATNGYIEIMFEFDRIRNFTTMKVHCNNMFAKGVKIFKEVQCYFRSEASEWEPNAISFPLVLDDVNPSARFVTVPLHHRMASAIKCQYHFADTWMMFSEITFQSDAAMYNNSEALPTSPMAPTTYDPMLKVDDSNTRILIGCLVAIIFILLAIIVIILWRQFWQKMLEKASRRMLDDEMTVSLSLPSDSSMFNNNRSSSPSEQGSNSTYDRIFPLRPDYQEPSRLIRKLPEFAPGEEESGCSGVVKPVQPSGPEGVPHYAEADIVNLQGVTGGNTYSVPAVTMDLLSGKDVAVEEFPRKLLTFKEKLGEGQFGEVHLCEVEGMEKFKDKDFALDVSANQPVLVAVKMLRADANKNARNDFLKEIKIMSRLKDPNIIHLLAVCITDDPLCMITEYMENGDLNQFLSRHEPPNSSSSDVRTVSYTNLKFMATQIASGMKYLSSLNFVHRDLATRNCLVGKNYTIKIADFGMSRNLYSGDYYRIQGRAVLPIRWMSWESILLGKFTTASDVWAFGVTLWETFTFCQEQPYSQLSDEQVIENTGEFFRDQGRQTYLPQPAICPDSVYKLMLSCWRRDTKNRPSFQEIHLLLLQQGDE
# In short: (§1)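 ELISA with purified recombinant DDR2 on poly(Glu,Tyr) 4:1 precoated at 20 µg/mL. 10 µM ATP in HEPES pH 7.4 buffer with MgCl2, MnCl2, Na3VO4 and DTT, 1% DMSO; 60 min at 37 °C. Phosphotyrosine detected by PY99 and HRP anti-mouse IgG with o-phenylenediamine at A490. Inhibition = 1−A490/A490control; two separate experiments.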
# [2] = biological target: T1, Discoidin domain-containing receptor 2 (Homo sapiens); assay: Inhibition of DDR2 (unknown origin) at 1000 nM using poly (Glu, Tyr) 4:1 substrate after 60 mins by ELISA relative to control; in short: as §1
# [3] = biological target: T2, Discoidin domain-containing receptor 2 (Homo sapiens, UniProt Q16832); assay: Inhibition of DDR2 (unknown origin) using poly (Glu, Tyr) 4:1 substrate after 60 mins by ELISA
# T2 sequence (Q16832 whole entry): T1 sequence (whole entry)
# NCI-H2286 [4] = assay: Antiproliferative activity against human NCI-H2286 cells at 100 nM after 72 hrs by CCK8 assay relative to control; assay type: functional
# KG-1 = assay: Antiproliferative activity against human KG1 cells after 72 hrs by CCK8 assay; details: KG-1, 72 h
# [5] = Half life in ICR(CD-1) mouse at 10 mg/kg, po administered via gavage by triple quadrupole mass spectrometric analysis; assay type: ADME, organism-based; details: in vivo
# In short: (§2)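 Oral gavage at 1 mg/mL in 1% Tween80/water to male ICR mice (18-22 g, n=3). Plasma sampled at 0.25, 0.5, 1, 2, 4, 8 and 24 h, protein precipitated with methanol:acetonitrile (1:1) containing internal standard, and quantified by UPLC-triple quadrupole MS. AUC and MRT were taken from per-animal time-concentration curves. Cmax is the maximum plasma level and Tmax the time to reach it.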
# [6] = Tmax in ICR(CD-1) mouse at 10 mg/kg, po administered via gavage by triple quadrupole mass spectrometric analysis; assay type: ADME, organism-based; details: in vivo
# In short: (§3)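 Dosed by gavage at 1 mg/mL in 1% Tween80/water to male ICR mice, 18-22 g, n=3. Blood taken at 0.25, 0.5, 1, 2, 4, 8 and 24 h. Plasma precipitated with methanol:acetonitrile (1:1) containing internal standard, then UPLC-MS/MS on a C18 column with an ammonium acetate/formic acid–acetonitrile gradient. Tmax read directly from the data; MRT calculated per animal from concentration–time curves.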
# [7] = AUC (0 to t) in ICR(CD-1) mouse at 10 mg/kg, po administered via gavage by triple quadrupole mass spectrometric analysis; assay type: ADME, organism-based; details: in vivo; in short: as §2
# [8] = MRT in ICR(CD-1) mouse at 10 mg/kg, po administered via gavage by triple quadrupole mass spectrometric analysis; assay type: ADME, organism-based; details: in vivo; in short: as §3
# [9] = AUC (0 to infinity) in ICR(CD-1) mouse at 10 mg/kg, po administered via gavage by triple quadrupole mass spectrometric analysis; assay type: ADME, organism-based; set-up: dose 10 mg/kg, route oral, time infinity; details: in vivo; in short: as §2
# NCI-H2286 [10] = assay: Antiproliferative activity against human NCI-H2286 cells after 72 hrs by CCK8 assay; details: NCI-H2286, 72 h
# [11] = Cmax in ICR(CD-1) mouse at 10 mg/kg, po administered via gavage by triple quadrupole mass spectrometric analysis; assay type: ADME, organism-based; set-up: dose 10 mg/kg, route oral; details: in vivo; in short: as §2
# [12] = biological target: Fibroblast growth factor receptor 1 (Homo sapiens, UniProt P11362); assay: Inhibition of FGFR1 (unknown origin) after 60 mins by ELISA
# Chain of Fibroblast growth factor receptor 1 (P11362 whole entry): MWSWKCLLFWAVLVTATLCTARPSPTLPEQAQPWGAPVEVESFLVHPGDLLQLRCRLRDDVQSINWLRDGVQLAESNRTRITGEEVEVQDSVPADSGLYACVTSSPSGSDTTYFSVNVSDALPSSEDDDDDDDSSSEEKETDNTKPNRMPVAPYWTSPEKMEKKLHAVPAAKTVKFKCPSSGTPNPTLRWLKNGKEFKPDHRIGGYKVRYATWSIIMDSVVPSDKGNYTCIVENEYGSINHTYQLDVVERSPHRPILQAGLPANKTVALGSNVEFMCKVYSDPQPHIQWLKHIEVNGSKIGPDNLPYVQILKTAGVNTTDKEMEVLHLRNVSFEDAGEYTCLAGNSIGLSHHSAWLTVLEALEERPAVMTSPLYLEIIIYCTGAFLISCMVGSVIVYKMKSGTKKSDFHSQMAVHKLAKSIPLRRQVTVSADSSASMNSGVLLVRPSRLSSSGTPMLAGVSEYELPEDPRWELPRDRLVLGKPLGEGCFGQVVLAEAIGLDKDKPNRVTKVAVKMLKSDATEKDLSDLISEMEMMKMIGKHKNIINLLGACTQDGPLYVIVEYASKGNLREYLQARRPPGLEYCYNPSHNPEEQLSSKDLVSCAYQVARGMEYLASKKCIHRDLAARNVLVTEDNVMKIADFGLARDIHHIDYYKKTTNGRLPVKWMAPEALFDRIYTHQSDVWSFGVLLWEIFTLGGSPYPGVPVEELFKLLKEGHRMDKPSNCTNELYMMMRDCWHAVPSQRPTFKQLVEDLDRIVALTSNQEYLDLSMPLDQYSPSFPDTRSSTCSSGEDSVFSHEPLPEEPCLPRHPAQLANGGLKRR
smiles,measurement,setting,value
O=C(Nc1cccc(-c2ccc3cn[nH]c3c2)c1)Nc1cccc(C(F)(F)F)c1,inhibition,[1],20.1%
same,inhibition,[2],53.3%
O=C(Nc1ccc(F)c(-c2ccc3cn[nH]c3c2)c1)c1cccc(C(F)(F)F)c1,IC50,[3],64.3 nM
COc1ccc(NC(=O)c2cccc(C(F)(F)F)c2)cc1-c1ccc2cn[nH]c2c1,IC50,[3],67.9 nM
Cc1ccc(C(=O)Nc2cccc(C(F)(F)F)c2)cc1-c1ccc2c(-c3cnn(CCO)c3)n[nH]c2c1,Activity,NCI-H2286 [4],35%
same,IC50,[3],2.9 nM
same,IC50,KG-1,174 nM
O=C(Nc1ccc(Cl)c(-c2ccc3cn[nH]c3c2)c1)c1cccc(C(F)(F)F)c1,IC50,[3],9.5 nM
Cc1c(NC(=O)c2cccc(C(F)(F)F)c2)cccc1-c1ccc2cn[nH]c2c1,inhibition,[1],41.8%
CCN1CCN(Cc2cc(NC(=O)c3ccc(C)c(-c4ccc5cn[nH]c5c4)c3)cc(C(F)(F)F)c2)CC1,IC50,[3],3.9 nM
Cc1ccc(C(=O)Nc2cccc(C(C)(C)C#N)c2)cc1-c1ccc2cn[nH]c2c1,IC50,[3],2.7 nM
Cc1ccc(C(=O)Nc2cccc(C(F)(F)F)c2)cc1-c1ccc2c(-c3ccc(N4CCC(N5CCOCC5)CC4)cc3)n[nH]c2c1,IC50,[3],8.7 nM
same,IC50,KG-1,177 nM
Cc1ccc(C(=O)Nc2cccc(C(F)(F)F)c2)cc1-c1ccc2c(-c3cnn(C4CCN(C)CC4)c3)n[nH]c2c1,half-life,[5],2.75 h
same,Tmax,[6],1.33 h
same,AUC(0-t),[7],552 ng·h/mL
same,MRT,[8],3.96 h
same,IC50,[3],3.8 nM
same,AUC(0-inf),[9],563 ng·h/mL
same,IC50,NCI-H2286 [10],56.5 nM
same,Cmax,[11],170 ng/mL
same,IC50,KG-1,93.3 nM
Cn1ncc2ccc(-c3cccc(NC(=O)c4cccc(C(F)(F)F)c4)c3)cc21,inhibition,[1],7.6%
same,inhibition,[2],29.8%
CCCn1cc(-c2n[nH]c3cc(-c4cc(C(=O)Nc5cccc(C(F)(F)F)c5)ccc4C)ccc23)cn1,Activity,NCI-H2286 [4],41%
same,IC50,[3],3.2 nM
same,IC50,KG-1,358 nM
Cc1ccc(C(=O)NCc2cccc(N3CCN(C)CC3)c2)cc1-c1ccc2cn[nH]c2c1,inhibition,[1],23.2%
CCn1cc(-c2n[nH]c3cc(-c4cc(C(=O)Nc5cccc(C(F)(F)F)c5)ccc4C)ccc23)cn1,IC50,[3],2.6 nM
same,IC50,NCI-H2286 [10],19.8 nM
same,IC50,KG-1,257 nM
Cc1ccc(C(=O)Nc2cccc(N3CCN(C)CC3)c2)cc1-c1ccc2cn[nH]c2c1,inhibition,[1],37.3%
Cc1ccc(C(=O)Nc2cccc(C(F)(F)F)c2)cc1-c1ccc2c(-c3cnn(C4CCOC4)c3)n[nH]c2c1 (stereo unspecified),IC50,[3],6.2 nM
same,IC50,NCI-H2286 [10],69.7 nM
same,IC50,KG-1,304 nM
Cc1ccc(C(=O)Nc2cccc(C(F)(F)F)c2)cc1-c1ccc2c(-c3cnn(CC(C)O)c3)n[nH]c2c1 (stereo unspecified),half-life,[5],0.75 h
same,Tmax,[6],0.25 h
same,AUC(0-t),[7],324 ng·h/mL
same,MRT,[8],1.37 h
same,IC50,[3],3.7 nM
same,AUC(0-inf),[9],334 ng·h/mL
same,IC50,NCI-H2286 [10],196 nM
same,Cmax,[11],202 ng/mL
same,IC50,KG-1,339 nM
Cc1ccc(C(=O)Nc2cccc(C(F)(F)F)c2)cc1-c1ccc2c(-c3cn[nH]c3)n[nH]c2c1,IC50,[12],> 100 nM
same,IC50,[3],55.6 nM
same,IC50,NCI-H2286 [10],> 1000 nM
same,IC50,KG-1,> 1000 nM
Cc1ccc(C(=O)Nc2cccc(CN3CCN(C)CC3)c2)cc1-c1ccc2cn[nH]c2c1,IC50,[3],75.9 nM
Cc1ccc(C(=O)Nc2cccc(C(F)(F)F)c2)cc1-c1ccc2c(-c3cnn(CC(=O)N(C)C)c3)n[nH]c2c1,IC50,[3],2.7 nM
same,IC50,NCI-H2286 [10],> 1000 nM
same,IC50,KG-1,441 nM
Cc1ccc(C(=O)Nc2cc(CN3CCN(C)CC3)cc(C(F)(F)F)c2)cc1-c1ccc2cn[nH]c2c1,IC50,[3],4.7 nM
Nc1n[nH]c2ccc(-c3cccc(NC(=O)c4cccc(C(F)(F)F)c4)c3)cc12,inhibition,[1],13.1%
same,inhibition,[2],35.9%
Cc1ccc(C(=O)Nc2cc(CN3CCN(C4CCCC4)CC3)cc(C(F)(F)F)c2)cc1-c1ccc2cn[nH]c2c1,IC50,[3],7 nM
Cc1cc(NC(=O)c2cccc(C(F)(F)F)c2)cc(-c2ccc3cn[nH]c3c2)c1,inhibition,[1],27.4%
Cc1ccc(C(=O)Nc2cccc(C(F)(F)F)c2)cc1-c1ccc2c(-c3cnn(C4CCCCO4)c3)n[nH]c2c1 (stereo unspecified),Activity,NCI-H2286 [4],45%
same,IC50,[3],5.2 nM
same,IC50,KG-1,121 nM
Cc1ccc(C(=O)Nc2cccc(C(F)(F)F)c2)cc1-c1ccc2c(-c3ccc(N4CCOCC4)cc3)n[nH]c2c1,IC50,[3],21.6 nM
same,IC50,NCI-H2286 [10],140 nM
same,IC50,KG-1,561 nM
Cc1ccc(C(=O)Nc2cccc(C(F)(F)F)c2)cc1-c1ccc2c(-c3ccc(CN4CCN(C)CC4)cc3)n[nH]c2c1,Activity,NCI-H2286 [4],13%
same,IC50,[3],6.2 nM
same,IC50,KG-1,120 nM
Cc1ccc(C(=O)Nc2cc(CN3CCN(CCO)CC3)cc(C(F)(F)F)c2)cc1-c1ccc2cn[nH]c2c1,IC50,[3],3.4 nM
Cc1ccc(C(=O)Nc2cccc(C(F)(F)F)c2)cc1-c1ccc2c(-c3cnn(C)c3)n[nH]c2c1,half-life,[5],2.75 h
same,Tmax,[6],1.17 h
same,AUC(0-t),[7],3480 ng·h/mL
same,MRT,[8],3.26 h
same,IC50,[3],4.4 nM
same,AUC(0-inf),[9],3480 ng·h/mL
same,IC50,NCI-H2286 [10],24.3 nM
same,Cmax,[11],890 ng/mL
same,IC50,KG-1,65.7 nM
Nc1n[nH]c2cc(-c3cccc(NC(=O)c4cccc(C(F)(F)F)c4)c3)ccc12,inhibition,[1],22.8%
same,inhibition,[2],24.8%
Cc1ccc(C(=O)Nc2cccc(C(F)(F)F)c2)cc1-c1ccc2c(-c3ccc(C(=O)N4CCN(C)CC4)cc3)n[nH]c2c1,Activity,NCI-H2286 [4],45%
same,IC50,[3],6.5 nM
same,IC50,KG-1,300 nM
Cc1ccc(C(=O)Nc2cccc(C(C)C)c2)cc1-c1ccc2cn[nH]c2c1,IC50,[3],1.2 nM
Cc1ccc(C(=O)Nc2cccc(C(F)(F)F)c2)cc1-c1ccc2c(-c3ccc(N4CCN(C)CC4)cc3)n[nH]c2c1,Tmax,[6],1.33 h
same,AUC(0-t),[7],44 ng·h/mL
same,IC50,[3],8.8 nM
same,IC50,NCI-H2286 [10],89.5 nM
same,Cmax,[11],15.9 ng/mL
same,IC50,KG-1,136 nM
Cc1ccc(C(=O)NCc2cccc(C(F)(F)F)c2)cc1-c1ccc2cn[nH]c2c1,IC50,[3],8 nM
Cc1ccc(C(=O)Nc2cccc(C(F)(F)F)c2)cc1-c1ccc2c(-c3cnn(CCN4CCOCC4)c3)n[nH]c2c1,Activity,NCI-H2286 [4],49%
same,IC50,[3],2.6 nM
same,IC50,KG-1,114 nM
Cc1ccc(-c2ccc3cn[nH]c3c2)cc1NC(=O)c1cccc(C(F)(F)F)c1,inhibition,[1],37.3%
O=C(Nc1cccc(C(F)(F)F)c1)c1cccc(-c2ccc3cn[nH]c3c2)c1,inhibition,[1],58.2%
same,inhibition,[2],84.7%
Cc1ccc(NC(=O)c2cccc(C(F)(F)F)c2)cc1-c1ccc2cn[nH]c2c1,IC50,[3],5.5 nM
Cc1ccc(C(=O)Nc2ccc(CN3CCN(C)CC3)cc2)cc1-c1ccc2cn[nH]c2c1,IC50,[3],6.7 nM
Cc1ccc(C(=O)Nc2cccc(C(F)(F)F)c2)cc1-c1ccc2c(-c3cnn(C(C)C)c3)n[nH]c2c1,Activity,NCI-H2286 [4],31%
same,IC50,[3],7.7 nM
same,IC50,KG-1,452 nM
Cc1ccc(C(=O)Nc2ccc(N3CCN(C)CC3)cc2)cc1-c1ccc2cn[nH]c2c1,inhibition,[1],25.8%
